In brackets after ≈: the same amount, converted by molar mass.
How the values were obtained:
[1] = tested on: Mycobacterium tuberculosis; test: Antibacterial activity against Mycobacterium tuberculosis H37RvMA grown in 7H9/ADC medium measured 7 to 14 days post inoculation by broth microdilution method; type: functional
[2] = tested on: Mycobacterium tuberculosis; test: Antibacterial activity against Mycobacterium tuberculosis H37RvMA grown in GAST/Fe medium measured 7 to 14 days post inoculation by broth microdilution method; type: functional
Summary of the method: (§1)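 H37RvMa grown to OD600 0.6–0.7, diluted 1:100 in GAST/Fe. Compounds two-fold serially diluted from a top concentration of 640 μM, in duplicate. Incubated at 37 °C with humidification.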

Vero = test: Cytotoxicity against African green monkey Vero cells assessed as reduction in cell viability by MTT assay; type: cell-based; conditions: Chlorocebus sabaeus
Summary of the method: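 MTT assay in Vero cells, samples in triplicate on one occasion. Stocks at 20 mg/mL in DMSO, diluted in complete medium as 10-fold serial dilutions over 6 concentrations. Emetine used as reference. IC50 derived by non-linear dose-response curve fitting.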

[3] = Kinetic solubility of the compound in fasted-state simulated intestinal fluid at 10 to 220 uM at pH 6.5 after 2 hrs by shake flask method; type: physicochemical; conditions: read-out: Kinetic_solubility
Summary of the method: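 Miniaturised shake flask. 10 mM DMSO stocks spiked 1:50 into duplicate FaSSIF (pH 6.5), 2% final DMSO. Shaken 2 h at 25 °C, filtered, analysed by HPLC-DAD against calibration standards (10–220 μM).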

[4] = Lipophilicity, log P of the compound at 100 uM at pH 7.4 after 3 hrs by shake-flask method; type: physicochemical; conditions: buffer
Summary of the method: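 Shake-flask method run in triplicate. A 10 mM stock was spiked into a 1:1 mixture of phosphate buffer (pH 7.4) and n-octanol, then shaken at 1500 rpm on an orbital shaker for 3 h at room temperature.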

[5] = Kinetic solubility of the compound in pH 7.4 solution at 10 to 220 uM after 2 hrs by shake flask method; type: physicochemical; conditions: buffer, pH 7.4, 2 h, 220 µM
[6] = tested on: Mycobacterium tuberculosis; test: Antibacterial activity against Mycobacterium tuberculosis H37Rv grown in middlebrook 7H9 medium measured on day 7 and 14 by MABA assay; type: functional; conditions: 168 h
[7] = tested on: Mycobacterium tuberculosis; test: Antibacterial activity against Mycobacterium tuberculosis […] SAWC1125 grown in middlebrook 7H9 medium measured on day 7 and 14 by MABA assay; type: functional; conditions: 168 h
Summary of the method: (§2)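 Clinical M. tuberculosis strains tested by broth microdilution in 7H9 medium. On days 7 and 14, Alamar Blue added and plates reincubated 24 h at 37 °C. Colour read by eye (blue means no growth, pink means growth). MIC90 is the lowest concentration with no colour change.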

[8] = tested on: Mycobacterium tuberculosis; test: Antibacterial activity against Mycobacterium tuberculosis […] SAWC3933 grown in middlebrook 7H9 medium measured on day 7 and 14 by MABA assay; type: functional; conditions: 168 h; summary of the method: as §2
[9] = tested on: Mycobacterium tuberculosis; test: Antibacterial activity against Mycobacterium tuberculosis […] SAWC3385 grown in middlebrook 7H9 medium measured on day 7 and 14 by MABA assay; type: functional; conditions: 168 h; summary of the method: as §2
[10] = tested on: Mycobacterium tuberculosis; test: Antibacterial activity against Mycobacterium tuberculosis […] SAWC3200 grown in middlebrook 7H9 medium measured on day 7 and 14 by MABA assay; type: functional; conditions: 168 h; summary of the method: as §2
[11] = tested on: Mycobacterium tuberculosis; test: Antibacterial activity against Mycobacterium tuberculosis […] SAWC3388 grown in middlebrook 7H9 medium measured on day 7 and 14 by MABA assay; type: functional; conditions: 168 h; summary of the method: as §2
[12] = tested on: Mycobacterium tuberculosis; test: Antibacterial activity against Mycobacterium tuberculosis […] SAWC3906 grown in middlebrook 7H9 medium measured on day 7 and 14 by MABA assay; type: functional; conditions: 168 h; summary of the method: as §2
Liver [13] = test: Metabolic stability in rat liver microsomes assessed as compound remaining at 0.1 uM after 30 mins by LC-MS/MS analysis; type: ADME, microsome; conditions: 0.5 h
Summary of the method: (§3)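 Compound at 0.1 μM incubated in duplicate with mouse, rat or pooled human liver microsomes (0.4 mg/mL) at 37 °C. Run with and without 1 mM NADPH, sampled at predetermined time points.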

Plasma = test: Fraction unbound in human plasma at 5 uM pre-incubated for 1 hr by ultra-centrifugation and LC-MS/MS method; type: ADME, cell-free
Summary of the method: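 Pooled human plasma spiked to 5 μM and pre-incubated 1 h at 37 °C. Duplicate aliquots ultracentrifuged 4 h at 37 °C; an unspun aliquot served as the total sample. Analyte measured by LC-MS/MS.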

Liver [14] = test: Metabolic stability in human liver microsomes assessed as compound remaining at 0.1 uM after 30 mins by LC-MS/MS analysis; type: ADME, microsome; conditions: 0.5 h; summary of the method: as §3
Liver [15] = test: Metabolic stability in mouse liver microsomes assessed as compound remaining at 0.1 uM after 30 mins by LC-MS/MS analysis; type: ADME, microsome; conditions: 0.5 h; summary of the method: as §3
Mus musculus [16] = test: Apparent elimination half life in C57/BL6 mouse at 20 mg/kg, po measured up to 24 hrs post dose by LC-MS/MS analysis; type: ADME, organism-based; conditions: in vivo
Summary of the method: (§4)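 Male mice, 3 per route, not fasted, free access to water. Oral dose given as aqueous suspension in 0.5% (w/v) hydroxypropyl methylcellulose with 0.4% (v/v) Tween 80. Blood drawn into heparinised tubes at 0.5, 1, 3, 5, 8, 12 and 24 h, kept below -15 °C, protein-precipitated with ice-cold acetonitrile. Quantified by LC-MS/MS against standards made in drug-free mouse blood.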

Mus musculus [17] = test: Cmax in C57/BL6 mouse at 20 mg/kg, po measured up to 24 hrs post dose by LC-MS/MS analysis; type: ADME, organism-based; set-up: dose 20 mg/kg, route oral; conditions: in vivo; summary of the method: as §4
Mus musculus [18] = test: AUC (0 to infinity) in C57/BL6 mouse at 20 mg/kg, po measured up to 24 hrs post dose by LC-MS/MS analysis; type: ADME, organism-based; set-up: dose 20 mg/kg, route oral, time infinity; conditions: in vivo; summary of the method: as §4
Mus musculus [19] = test: Oral bioavailability in C57/BL6 mouse at 20 mg/kg measured up to 24 hrs post dose by LC-MS/MS analysis; type: ADME, organism-based; conditions: in vivo; summary of the method: as §4
Mus musculus [20] = test: Apparent elimination half life in C57/BL6 mouse at 5 mg/kg, iv measured up to 24 hrs post dose by LC-MS/MS analysis; type: ADME, organism-based; conditions: in vivo
Summary of the method: (§5)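 Male mice, 3 animals, not fasted, given an IV bolus in 10% DMSO, 50% propylene glycol/ethanol (4:1) and 40% polyethylene glycol or water. Blood sampled into heparinised tubes at 0.17, 0.5, 1, 3, 5, 8, 12 and 24 h, stored frozen, precipitated with ice-cold acetonitrile. Measured by LC-MS/MS with internal standards against blood-matrix calibration standards.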

Mus musculus [21] = test: Volume of distribution in C57/BL6 mouse at 5 mg/kg, iv measured up to 24 hrs post dose by LC-MS/MS analysis; type: ADME, organism-based; conditions: in vivo; summary of the method: as §5
Mus musculus [22] = test: AUC (0 to infinity) in C57/BL6 mouse at 5 mg/kg, iv measured up to 24 hrs post dose by LC-MS/MS analysis; type: ADME, organism-based; set-up: dose 5 mg/kg, route intravenous, time infinity; conditions: in vivo; summary of the method: as §5
Mus musculus [23] = test: Tmax in C57/BL6 mouse at 20 mg/kg, po measured up to 24 hrs post dose by LC-MS/MS analysis; type: ADME, organism-based; conditions: in vivo; summary of the method: as §4
Liver [24] = test: Drug metabolism in BALB mouse liver microsomes assessed as cleavage of amide bound on RHS at 10 uM after 1 hr by LC-MS/MS analysis; type: ADME, microsome
Summary of the method: (§6)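 Incubation at 37 °C for 1 h with shaking in 100 mM phosphate buffer pH 7.4, 1 mg/ml microsomes, 5 mM MgCl2 and 1 mM NADPH. Ice-cold acetonitrile precipitation, filtration, then LC-MS/MS. Controls: unincubated sample, and samples lacking NADPH or lacking microsomes; propranolol 10 μM as positive control. Metabolites found by comparing T60 with T0 and no-NADPH chromatograms, with product ion spectra of [M+H]+ compared against parent and synthetic standards where available.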

Liver [25] = test: Drug metabolism in BALB mouse liver microsomes assessed as N-demethylation on LHS at 10 uM after 1 hr by LC-MS/MS analysis; type: ADME, microsome; summary of the method: as §6
[26] = tested on: Mycobacterium tuberculosis; test: Antibacterial activity against wild type Mycobacterium tuberculosis H37Rv grown in GAST/Fe medium measured on day 14 post inoculation by broth microdilution method; type: functional; conditions: 336 h; summary of the method: as §1

Structure (SMILES) | MIC99 [1] | MIC99 [2] | IC50 (Vero) | solubility kinetic at 2 h [3] | logD at 3 h, 100 µM [4] | Kinetic_solubility [5] | MIC90 [6] | MIC90 [7] | MIC90 [8] | Stability (Liver [13]) | Fu (Plasma) | Stability (Liver [14]) | Stability (Liver [15]) | betat1/2(app) (Mus musculus [16]) | Cmax (Mus musculus [17]) | AUC (Mus musculus [18]) | F (Mus musculus [19]) | betat1/2(app) (Mus musculus [20]) | Vd (Mus musculus [21]) | AUC (Mus musculus [22]) | further results
CN1CCN(c2ccc(NC(=O)c3cc(N(C)Cc4ccc(C(F)(F)F)cc4)ncn3)cc2)CC1 | 3.13 µM (≈ 1.52 µg/mL) | 1.25 µM (≈ 0.606 µg/mL) | 161 µM | 150 µM (≈ 72.7 µg/mL) | 5 | < 5 µM | 1.25 to 2.5 µM (≈ 0.606 to 1.21 µg/mL) | 2.5 to 5 µM (≈ 1.21 to 2.42 µg/mL) | 1.25 to 2.5 µM (≈ 0.606 to 1.21 µg/mL) | 37% | 0.14% | 57% | 21% | 15.8 h | 420 nM | 564 µM·min | 26% | 10.3 h | 21.8 L/kg | 540 µM·min | MIC90 [9]: 1.25 µM (≈ 0.606 µg/mL); MIC90 [10]: 1.25 µM (≈ 0.606 µg/mL); MIC90 [11]: 1.25 to 2.5 µM (≈ 0.606 to 1.21 µg/mL); MIC90 [12]: 0.31 to 0.63 µM (≈ 0.15 to 0.305 µg/mL)
CN(Cc1ccc(C(F)(F)F)cc1)c1cc(C(=O)Nc2ccccc2)ncn1 | 5 µM (≈ 1.93 µg/mL) | 5 µM (≈ 1.93 µg/mL) | 258 µM | 5 µM (≈ 1.93 µg/mL) | 5 | < 5 µM | – | – | – | 87% | 0.11% | 55% | 60% | 8.7 h | 2200 nM | 1334 µM·min | 28% | 4.6 h | 4.3 L/kg | 1224 µM·min | Tmax (Mus musculus [23]): 1 h; Drug metabolism (Liver [24]): Metabolite_Detected; Drug metabolism (Liver [25]): Metabolite_Detected
CN(Cc1ccc(F)cc1)c1cc(C(=O)Nc2nncs2)ncn1 | 12.5 µM (≈ 4.3 µg/mL) | 4.7 µM (≈ 1.62 µg/mL) | 21.9 µM | < 5 µM | 2 | 128 µM | 2.5 µM (≈ 0.861 µg/mL) | < 0.08 µM | 0.625 µM (≈ 0.215 µg/mL) | 65% | 0.01% | 67% | 74% | 4.4 h | 2580 nM | 1022 µM·min | 19% | 5.1 h | 4.8 L/kg | 1329 µM·min | MIC99 [26]: 5 µM (≈ 1.72 µg/mL); MIC90 [9]: < 0.08 µM; MIC90 [10]: < 0.08 µM; MIC90 [11]: 0.15 µM (≈ 0.0517 µg/mL); MIC90 [12]: < 0.08 µM; Tmax (Mus musculus [23]): 1 h; Drug metabolism (Liver [24]): Metabolite_Detected; Drug metabolism (Liver [25]): Metabolite_Detected

Reference: ChEMBL document CHEMBL4028901, “Novel Antitubercular 6-Dialkylaminopyrimidine Carboxamides from Phenotypic Whole-Cell High Throughput Screening of a SoftFocus Library: Structure-Activity Relationship and Target Identification Studies” (J Med Chem, 2017)
